Data on four compounds can be found in ChEMBL document CHEMBL3098034, “Synthesis and biological evaluation of α-hydroxyalkylphosphonates as new antimicrobial agents” (Bioorg Med Chem Lett, 2014).

≈ marks a conversion by molar mass, not a printed value. Calls of active or inactive are those of the source. No cut-off for these calls is given here.

For assay [1], the system named is Staphylococcus aureus. The assay can be described thus: Bactericidal activity against methicillin-resistant Staphylococcus aureus BW61 after 24 hrs by CFU counting assay. The format is functional. Conditions: BW61, 24 h. Summed up:
(§1)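 MBC (lowest concentration killing the pathogen) determined per CLSI specifications, with fosfomycin, ceftriaxone, ciprofloxacin and chloramphenicol run as reference drugs; S. aureus ATCC 29213 used as quality-control strain.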

Assay [2] deals with Staphylococcus aureus. The assay can be described thus: Bactericidal activity against Staphylococcus aureus ATCC 29213 after 24 hrs by CFU counting assay. In kind it is functional. Conditions: ATCC 29213, 24 h. Summed up:
as §1

Assay [3] has as its system Bacillus cereus. The assay can be described thus: Bactericidal activity against Bacillus cereus ATCC 11778 after 24 hrs by CFU counting assay. The format is functional. Conditions: ATCC 11778, 24 h. Summed up:
as §1

Assay [4] deals with Pseudomonas aeruginosa. The assay can be described thus: Bactericidal activity against multidrug-resistant Pseudomonas aeruginosa PAO1 after 24 hrs by CFU counting assay. As to conditions: PAO1, 24 h. In kind it is functional. The essentials:
as §1

Assay [5] deals with Stenotrophomonas maltophilia. The assay can be described thus: Bactericidal activity against multidrug-resistant Stenotrophomonas maltophilia D457R after 24 hrs by CFU counting assay. In kind it is functional. The essentials:
as §1

The test system of assay [6] is Acinetobacter haemolyticus. As to the kind of experiment: Bactericidal activity against vancomycin-resistant Acinetobacter haemolyticus BW62 after 24 hrs by CFU counting assay. The format is functional. Conditions: BW62, 24 h. The essentials:
as §1

For assay [7], the system named is Escherichia coli. The assay can be described thus: Bactericidal activity against ESBL-producing Escherichia coli BW55 after 24 hrs by CFU counting assay. The format is functional. Conditions: BW55, 24 h. Summed up: as §1
Assay [8] relates to Escherichia coli. As to the kind of experiment: Bactericidal activity against multidrug-resistant Escherichia coli BW54 after 24 hrs by CFU counting assay. The format is functional. As to conditions: BW54, 24 h. The essentials:
as §1

For assay [9], the system named is Staphylococcus aureus. As to the kind of experiment: Antibacterial activity against methicillin-resistant Staphylococcus aureus BW61 after 24 hrs by broth microdilution method. In kind it is functional. Conditions: BW61, 24 h. The essentials: (§2)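 MIC (lowest concentration preventing growth) determined per CLSI specifications, with fosfomycin, ceftriaxone, ciprofloxacin and chloramphenicol run as reference drugs; S. aureus ATCC 29213 used as quality-control strain.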

The subject of assay [10] is Staphylococcus aureus. The assay can be described thus: Antibacterial activity against Staphylococcus aureus ATCC 29213 after 24 hrs by broth microdilution method. The format is functional. Conditions: ATCC 29213, 24 h. The essentials:
as §2

The subject of assay [11] is Bacillus cereus. The assay can be described thus: Antibacterial activity against Bacillus cereus ATCC 11778 after 24 hrs by broth microdilution method. The format is functional. Conditions: ATCC 11778, 24 h. Summed up: as §2
The test system of assay [12] is Pseudomonas aeruginosa. As to the kind of experiment: Antibacterial activity against multidrug-resistant Pseudomonas aeruginosa PAO1 after 24 hrs by broth microdilution method. The format is functional. Conditions: PAO1, 24 h. Summed up: as §2
In assay [13] the test system is Stenotrophomonas maltophilia. The assay can be described thus: Antibacterial activity against multidrug-resistant Stenotrophomonas maltophilia D457R after 24 hrs by broth microdilution method. The format is functional. Summed up:
as §2

Assay [14] concerns Acinetobacter haemolyticus. As to the kind of experiment: Antibacterial activity against vancomycin-resistant Acinetobacter haemolyticus BW62 after 24 hrs by broth microdilution method. As to conditions: BW62, 24 h. The format is functional. Summed up:
as §2

Assay [15] relates to Escherichia coli. The assay can be described thus: Antibacterial activity against ESBL-producing Escherichia coli BW55 after 24 hrs by broth microdilution method. The format is functional. As to conditions: BW55, 24 h. Summed up:
as §2

In assay [16] the test system is Escherichia coli. As to the kind of experiment: Antibacterial activity against multidrug-resistant Escherichia coli BW54 after 24 hrs by broth microdilution method. In kind it is functional. As to conditions: BW54, 24 h. Summed up: as §2
Assay [17] concerns Staphylococcus aureus. The assay can be described thus: Antibacterial activity against Staphylococcus aureus ATCC 29213 at 10 ug by disc diffusion method. In kind it is functional. As to conditions: read-out: IZ.
Assay [18] deals with Bacillus cereus. The assay can be described thus: Antibacterial activity against Bacillus cereus ATCC 11778 at 10 ug by disc diffusion method. Conditions: for zone of inhibition at 10 µg/disc: read-out: IZ. In kind it is functional.
Assay [19] deals with Pseudomonas aeruginosa. As to the kind of experiment: Antibacterial activity against multidrug-resistant Pseudomonas aeruginosa PAO1 at 10 ug by disc diffusion method. As to conditions: read-out: IZ. The format is functional.
For assay [20], the system named is Stenotrophomonas maltophilia. The assay can be described thus: Antibacterial activity against multidrug-resistant Stenotrophomonas maltophilia D457R at 10 ug by disc diffusion method. In kind it is functional.
The subject of assay [21] is Acinetobacter haemolyticus. The assay can be described thus: Antibacterial activity against vancomycin-resistant Acinetobacter haemolyticus BW62 at 10 ug by disc diffusion method. The format is functional. As to conditions: for zone of inhibition at 10 µg/disc: read-out: IZ.
Assay [22] deals with Escherichia coli. The assay can be described thus: Antibacterial activity against ESBL-producing Escherichia coli BW55 at 10 ug by disc diffusion method. In kind it is functional. Conditions: read-out: IZ.
Assay [23] relates to Escherichia coli. As to the kind of experiment: Antibacterial activity against multidrug-resistant Escherichia coli BW54 at 10 ug by disc diffusion method. Conditions: for zone of inhibition at 10 µg/disc: read-out: IZ. The format is functional.
The test system of the next assay is Human alphaherpesvirus 2. The assay can be described thus: Antiviral activity against Herpes simplex virus 2 G. The format is functional, organism-based. Conditions: Human alphaherpesvirus 2, strain G.

For `O=P(Oc1ccccc1)(Oc1ccccc1)[C@](O)(CCl)c1ccc(Cl)cc1`, the MBC in the assay on Staphylococcus aureus [1] is 64 µg/mL (≈ 151 µM); with Staphylococcus aureus [2], 64 µg/mL (≈ 151 µM); with Bacillus cereus [3] it was 32 µg/mL (≈ 75.6 µM); in the assay on Pseudomonas aeruginosa [4] it was 128 µg/mL (≈ 302 µM); in [5] it was 64 µg/mL (≈ 151 µM); in assay [6], 128 µg/mL (≈ 302 µM). Further, the MBC in the assay with Escherichia coli [7] and with Escherichia coli [8] was 64 µg/mL (≈ 151 µM) throughout. In addition, the minimal inhibitory concentration (MIC) was determined as 32 µg/mL (≈ 75.6 µM) with Staphylococcus aureus [9]; 32 µg/mL (≈ 75.6 µM) against Staphylococcus aureus [10]; 32 µg/mL (≈ 75.6 µM) in the assay with Bacillus cereus [11]; 128 µg/mL (≈ 302 µM) against Pseudomonas aeruginosa [12]; 32 µg/mL (≈ 75.6 µM) in assay [13]; 64 µg/mL (≈ 151 µM) in assay [14]. The MIC was determined as 32 µg/mL (≈ 75.6 µM) against Escherichia coli [15] and 64 µg/mL (≈ 151 µM) against Escherichia coli [16]. Also, the zone of inhibition at 10 µg/disc in the assay on Staphylococcus aureus [17] worked out at 9 mm; in the assay on Bacillus cereus [18], 9 mm; with Pseudomonas aeruginosa [19] it was 10 mm; in [20] (read-out: IZ), 11 mm; in [21], 7 mm; in the assay on Escherichia coli [22], 10 mm. The zone of inhibition at 10 µg/disc in the assay on Escherichia coli [23] was 9 mm.
Turning to `C[C@](O)(CCl)P(=O)(Oc1ccccc1)Oc1ccccc1`, the MBC is 256 µg/mL (≈ 784 µM) in the assay with Staphylococcus aureus [1]; no less than 256 µg/mL in the assay on Staphylococcus aureus [2]; 128 µg/mL (≈ 392 µM) against Bacillus cereus [3]; 256 µg/mL (≈ 784 µM) in the assay on Pseudomonas aeruginosa [4]; no less than 256 µg/mL in assay [5]; no less than 256 µg/mL in [6]. Moreover, the results for the MBC in the assay on Escherichia coli [7] and against Escherichia coli [8] were 256 µg/mL (≈ 784 µM) and no less than 256 µg/mL, respectively. In addition, the MIC in the assay with Staphylococcus aureus [9] came to 128 µg/mL (≈ 392 µM); in the assay on Staphylococcus aureus [10], 128 µg/mL (≈ 392 µM); in the assay with Bacillus cereus [11], 64 µg/mL (≈ 196 µM); in the assay with Pseudomonas aeruginosa [12], 64 µg/mL (≈ 196 µM); in assay [13], 128 µg/mL (≈ 392 µM); in [14], 64 µg/mL (≈ 196 µM). Besides, the MIC against Escherichia coli [15] amounted to 64 µg/mL (≈ 196 µM); against Escherichia coli [16], 128 µg/mL (≈ 392 µM). The zone of inhibition at 10 µg/disc came out at 9 mm in the assay on Staphylococcus aureus [17]; 12 mm with Bacillus cereus [18]; 7 mm in the assay on Pseudomonas aeruginosa [19]; 8 mm in assay [21]; 7 mm in the assay on Escherichia coli [22]; 8 mm with Escherichia coli [23]. Moreover, the result in assay [20] was inactive.
For the compound `Nc1ncnc2c1ncn2CCOCP(=O)(O)O` [ADEFOVIR], in the assay on Human alphaherpesvirus 2, inhibition was half-maximal at 77 µM (IC50).
As to `O=P(Oc1ccccc1)(Oc1ccccc1)[C@@]1(O)c2ccccc2C[C@@H]1Cl` (mixture of isomers), the MBC (with Staphylococcus aureus [1]; against Staphylococcus aureus [2]; against Bacillus cereus [3]; against Pseudomonas aeruginosa [4]; in assay [5]; in assay [6]) was 256 µg/mL each time. Besides, the MBC in the assay on Escherichia coli [7] and against Escherichia coli [8] was 256 µg/mL throughout. For the same compound, the MIC was 256 µg/mL against Staphylococcus aureus [9]; 256 µg/mL in the assay on Staphylococcus aureus [10]; 128 µg/mL with Bacillus cereus [11]; 128 µg/mL against Pseudomonas aeruginosa [12]; 128 µg/mL in assay [13]; 128 µg/mL in assay [14]. Further, the MIC in the assay on Escherichia coli [15] and in the assay on Escherichia coli [16] was 128 µg/mL in each case. Further, the zone of inhibition at 10 µg/disc in the assay with Staphylococcus aureus [17] is 5 mm; in the assay with Pseudomonas aeruginosa [19], 9 mm; in the assay on Escherichia coli [22], 8 mm. Also, the result (with Bacillus cereus [18]; in assay [20]; in assay [21]; in the assay on Escherichia coli [23]) was inactive.
